The values that follow come from ChEMBL document CHEMBL4257453, “Identification of karanjin isolated from the Indian beech tree as a potent CYP1 enzyme inhibitor with cellular efficacy via screening of a natural product repository” (Medchemcomm, 2018).

SMILES strings stand for the structures. Where only a bound is given, the exact number is not on record here.

The target of one data set is Cytochrome P450 2C9 (Homo sapiens, UniProt P11712). The data set is described as follows: Inhibition of human recombinant CYP2C9 expressed in HEK293 cells using 3-cyano-7-ethoxycoumarin substrate substrate preincubated for 30 mins followed by substrate addition and measured after 60 mins by fluorescence assay relative to control. Type of data set: ADME, cell-based. In outline:
(§1)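 HEK293 cells adapted to suspension and transiently transfected with pcDNA3.1 plasmids carrying the individual CYP; 100×10^3 cells per well in triplicate. […] Fluorogenic substrate is then added at 5 μM and fluorescence read for 60 min.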

The target in another data set is CYP2C9 (Homo sapiens, UniProt P11712). The data set is described as follows: Inhibition of recombinant human CYP2C9 expressed in baker's yeast-derived microsomes (Sacchrosomes) at 10 uM using 3-cyano-7-ethoxycoumarin substrate by EROD assay relative to control. Type of data set: ADME. Conditions: probe 3-cyano-7-ethoxycoumarin. In outline: (§2)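 Yeast microsomes carrying recombinant CYP (Sacchrosomes). […] Substrates per isoform are 7-ethoxyresorufin, 3-cyano-7-ethoxycoumarin, EOMCC or dibenzylfluorescein, read as endpoint fluorescence. Background from compound-only wells without enzyme is subtracted. Independent triplicate runs; α-naphthoflavone positive control.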
Sequence of CYP2C9 (P11712 whole entry, canonical isoform): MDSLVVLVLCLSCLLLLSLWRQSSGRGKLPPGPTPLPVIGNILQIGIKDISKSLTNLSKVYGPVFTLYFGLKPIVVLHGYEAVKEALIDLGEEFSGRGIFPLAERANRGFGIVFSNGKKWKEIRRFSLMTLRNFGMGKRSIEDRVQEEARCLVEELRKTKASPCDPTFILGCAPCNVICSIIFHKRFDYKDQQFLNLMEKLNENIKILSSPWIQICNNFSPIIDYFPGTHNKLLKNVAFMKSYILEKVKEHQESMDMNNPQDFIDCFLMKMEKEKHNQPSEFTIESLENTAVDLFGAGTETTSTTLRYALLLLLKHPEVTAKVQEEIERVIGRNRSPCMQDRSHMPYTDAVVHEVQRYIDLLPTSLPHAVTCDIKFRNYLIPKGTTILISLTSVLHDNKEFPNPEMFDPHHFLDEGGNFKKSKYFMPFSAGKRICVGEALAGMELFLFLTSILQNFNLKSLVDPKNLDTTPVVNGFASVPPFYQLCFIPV

The target in another data set is T1, CYP1B1 (Homo sapiens, UniProt Q16678).
T1 sequence (Q16678 whole entry): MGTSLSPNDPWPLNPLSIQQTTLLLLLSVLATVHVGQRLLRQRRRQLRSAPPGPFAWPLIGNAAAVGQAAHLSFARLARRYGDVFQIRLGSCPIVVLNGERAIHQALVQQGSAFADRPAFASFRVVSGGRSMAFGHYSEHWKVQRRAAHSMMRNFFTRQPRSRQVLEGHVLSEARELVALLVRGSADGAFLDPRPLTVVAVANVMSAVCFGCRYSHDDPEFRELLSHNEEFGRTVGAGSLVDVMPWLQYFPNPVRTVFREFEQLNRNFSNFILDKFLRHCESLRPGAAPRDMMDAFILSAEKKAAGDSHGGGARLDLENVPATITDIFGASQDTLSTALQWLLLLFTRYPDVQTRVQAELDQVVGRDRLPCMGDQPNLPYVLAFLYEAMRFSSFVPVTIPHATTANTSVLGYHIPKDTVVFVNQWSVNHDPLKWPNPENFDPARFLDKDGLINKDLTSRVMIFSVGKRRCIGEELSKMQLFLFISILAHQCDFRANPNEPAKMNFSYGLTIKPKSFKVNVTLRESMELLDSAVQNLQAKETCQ
As to the kind of experiment: Inhibition of recombinant human CYP1B1 expressed in baker's yeast-derived microsomes (Sacchrosomes) at 10 uM using 7-ethoxyresorufin substrate by EROD assay relative to control. The data set is classed as ADME. The note with it: probe 7-ethoxyresorufin. An outline of the steps:
as §2

The target in another data set is T2, CYP1A1 (Homo sapiens, UniProt P04798).
T2 sequence (P04798 whole entry): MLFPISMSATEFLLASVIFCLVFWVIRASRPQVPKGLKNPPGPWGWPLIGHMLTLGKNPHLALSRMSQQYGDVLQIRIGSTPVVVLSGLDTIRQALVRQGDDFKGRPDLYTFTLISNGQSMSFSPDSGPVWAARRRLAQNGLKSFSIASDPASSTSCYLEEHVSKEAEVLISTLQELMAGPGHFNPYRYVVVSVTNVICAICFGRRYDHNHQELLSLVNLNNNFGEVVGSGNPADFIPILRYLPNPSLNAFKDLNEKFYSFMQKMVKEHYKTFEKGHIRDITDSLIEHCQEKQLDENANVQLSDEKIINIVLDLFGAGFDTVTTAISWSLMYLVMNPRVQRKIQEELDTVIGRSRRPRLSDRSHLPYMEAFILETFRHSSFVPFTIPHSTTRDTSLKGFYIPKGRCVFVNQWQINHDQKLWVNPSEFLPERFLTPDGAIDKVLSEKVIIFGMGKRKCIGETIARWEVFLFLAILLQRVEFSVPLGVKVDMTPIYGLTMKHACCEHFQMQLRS
As to the kind of experiment: Inhibition of human recombinant CYP1A1 expressed in HEK293 cells at 10 uM using 7-ethoxyresorufin substrate preincubated for 30 mins followed by substrate addition and measured after 60 mins by fluorescence assay relative to control. Type of data set: cell-based. The note with it: HEK293 cells expressing human recombinant CYP1A1, probe 7-ethoxyresorufin. In outline:
as §1

The target of another data set is Cytochrome P450 2D6 (Homo sapiens, UniProt P10635). The data set is described as follows: Inhibition of human recombinant CYP2D6 expressed in HEK293 cells using 7-ethoxy-methyloxy-3-cyanocoumarin substrate substrate preincubated for 30 mins followed by substrate addition and measured after 60 mins by fluorescence assay relative to control. The data set is classed as ADME, cell-based. An outline of the steps:
as §1

For another data set, the target named is CYP3A4 (Homo sapiens, UniProt P08684). As to the kind of experiment: Inhibition of recombinant human CYP3A4 expressed in baker's yeast-derived microsomes (Sacchrosomes) at 10 uM using dibenzylfluorescein substrate by EROD assay relative to control. Type of data set: ADME. The note with it: probe dibenzylfluorescein. In outline: as §2
Sequence of CYP3A4 (P08684 whole entry): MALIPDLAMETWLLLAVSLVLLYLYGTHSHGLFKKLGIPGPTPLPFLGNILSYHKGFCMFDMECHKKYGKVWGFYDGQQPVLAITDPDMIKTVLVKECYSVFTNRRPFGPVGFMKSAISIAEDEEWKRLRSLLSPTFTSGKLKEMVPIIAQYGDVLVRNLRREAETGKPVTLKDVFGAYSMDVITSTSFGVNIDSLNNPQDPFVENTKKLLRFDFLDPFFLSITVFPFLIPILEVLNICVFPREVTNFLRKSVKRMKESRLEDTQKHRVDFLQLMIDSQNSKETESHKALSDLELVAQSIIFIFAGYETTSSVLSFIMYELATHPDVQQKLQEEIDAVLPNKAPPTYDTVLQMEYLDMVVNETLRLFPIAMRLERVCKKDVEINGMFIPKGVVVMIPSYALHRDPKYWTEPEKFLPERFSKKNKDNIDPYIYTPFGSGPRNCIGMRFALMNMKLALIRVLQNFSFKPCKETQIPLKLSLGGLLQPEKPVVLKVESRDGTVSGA
The target in another data set is T3, Cytochrome P450 1A2 (Homo sapiens, UniProt P05177).
T3 sequence (P05177 whole entry): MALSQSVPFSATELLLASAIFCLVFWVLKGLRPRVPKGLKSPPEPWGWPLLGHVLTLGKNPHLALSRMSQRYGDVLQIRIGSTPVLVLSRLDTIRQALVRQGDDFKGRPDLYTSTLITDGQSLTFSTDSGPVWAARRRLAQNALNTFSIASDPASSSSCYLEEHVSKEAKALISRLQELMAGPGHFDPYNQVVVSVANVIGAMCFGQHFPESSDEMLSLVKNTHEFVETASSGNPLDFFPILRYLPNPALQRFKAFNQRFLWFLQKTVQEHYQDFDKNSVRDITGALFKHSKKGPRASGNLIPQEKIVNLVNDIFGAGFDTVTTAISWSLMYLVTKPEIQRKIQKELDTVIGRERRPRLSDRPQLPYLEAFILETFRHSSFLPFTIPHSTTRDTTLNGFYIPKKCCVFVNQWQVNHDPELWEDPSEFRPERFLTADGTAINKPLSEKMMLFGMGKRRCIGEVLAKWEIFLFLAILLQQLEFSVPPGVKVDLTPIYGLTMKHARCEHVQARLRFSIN
The data set is described as follows: Inhibition of human recombinant CYP1A2 expressed in HEK293 cells using 3-cyano-7-ethoxycoumarin substrate preincubated for 30 mins followed by substrate addition and measured after 60 mins by fluorescence assay relative to control. The data set is classed as ADME, cell-based. An outline of the steps: as §1

Another data set has as its target CYP2C19 (Homo sapiens, UniProt P33261). As to the kind of experiment: Inhibition of recombinant human CYP2C19 expressed in baker's yeast-derived microsomes (Sacchrosomes) at 10 uM using 3-cyano-7-ethoxycoumarin substrate by EROD assay relative to control. The data set is classed as ADME. The note with it: probe 3-cyano-7-ethoxycoumarin. An outline of the steps:
as §2

In a further data set the target is T4, Cytochrome P450 1B1 (Homo sapiens, UniProt Q16678).
T4 sequence (Q16678 whole entry): T1 sequence (Q16678 whole entry)
The data set is described as follows: Inhibition of human recombinant CYP1B1 expressed in HEK293 cells using 7-ethoxyresorufin substrate substrate preincubated for 30 mins followed by substrate addition and measured after 60 mins by fluorescence assay relative to control. The data set is classed as ADME, cell-based. An outline of the steps: as §1

For a further data set, the target named is Cytochrome P450 2C19 (Homo sapiens, UniProt P33261). The data set is described as follows: Inhibition of human recombinant CYP2C19 expressed in HEK293 cells using 3-cyano-7-ethoxycoumarin substrate substrate preincubated for 30 mins followed by substrate addition and measured after 60 mins by fluorescence assay relative to control. Type of data set: ADME, cell-based. In outline:
as §1

The target of another data set is T5, Cytochrome P450 1A1 (Homo sapiens, UniProt P04798).
T5 sequence (P04798 whole entry): T2 sequence (P04798 whole entry)
The data set is described as follows: Inhibition of human recombinant CYP1A1 expressed in HEK293 cells using 7-ethoxyresorufin substrate preincubated for 30 mins followed by substrate addition and measured after 60 mins by fluorescence assay relative to control. The data set is classed as cell-based. An outline of the steps:
as §1

Sequence of Cytochrome P450 2C9 (P11712 whole entry): as the sequence (P11712 whole entry, canonical isoform) above
Sequence of Cytochrome P450 2D6 (P10635 whole entry): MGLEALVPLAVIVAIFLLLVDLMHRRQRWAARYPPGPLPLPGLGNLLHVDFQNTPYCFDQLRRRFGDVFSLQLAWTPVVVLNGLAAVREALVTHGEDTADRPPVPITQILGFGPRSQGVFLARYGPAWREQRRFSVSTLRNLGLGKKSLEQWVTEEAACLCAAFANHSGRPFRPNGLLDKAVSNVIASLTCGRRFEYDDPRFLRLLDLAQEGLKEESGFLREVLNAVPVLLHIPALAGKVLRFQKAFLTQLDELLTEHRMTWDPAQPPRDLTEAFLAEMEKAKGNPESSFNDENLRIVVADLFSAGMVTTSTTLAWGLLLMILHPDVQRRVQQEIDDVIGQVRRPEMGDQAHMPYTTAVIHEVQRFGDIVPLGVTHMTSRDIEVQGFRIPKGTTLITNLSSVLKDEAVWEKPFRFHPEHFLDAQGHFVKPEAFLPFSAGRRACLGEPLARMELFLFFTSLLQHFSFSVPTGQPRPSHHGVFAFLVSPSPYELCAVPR
Sequence of CYP2C19 (P33261 whole entry): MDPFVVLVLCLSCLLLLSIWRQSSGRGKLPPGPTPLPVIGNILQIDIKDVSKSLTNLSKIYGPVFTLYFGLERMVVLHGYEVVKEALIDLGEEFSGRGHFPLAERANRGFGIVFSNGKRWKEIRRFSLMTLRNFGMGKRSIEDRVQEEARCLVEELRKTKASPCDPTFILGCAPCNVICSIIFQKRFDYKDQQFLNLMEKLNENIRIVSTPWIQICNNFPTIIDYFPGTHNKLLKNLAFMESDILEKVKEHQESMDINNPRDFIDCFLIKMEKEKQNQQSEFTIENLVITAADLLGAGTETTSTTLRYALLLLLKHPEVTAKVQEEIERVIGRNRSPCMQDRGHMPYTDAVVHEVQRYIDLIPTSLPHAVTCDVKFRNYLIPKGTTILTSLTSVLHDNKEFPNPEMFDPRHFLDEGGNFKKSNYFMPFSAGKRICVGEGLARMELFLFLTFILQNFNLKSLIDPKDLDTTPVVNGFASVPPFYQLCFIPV
Sequence of Cytochrome P450 2C19 (P33261 whole entry): as above

The term IC50 denotes the concentration at which inhibition is half-maximal. The term inhibition denotes the relative decrease from the control value, in per cent. As usually defined, the Ki is the dissociation constant of the complex between target and ligand, obtained from inhibition or displacement. In the case of `COc1c2ccoc2cc2oc(=O)ccc12` [BERGAPTEN], the IC50 is over 10 µM on Cytochrome P450 2C9; over 10 µM at Cytochrome P450 2D6; 90 nM at Cytochrome P450 1A2; 15.3 µM at Cytochrome P450 1B1; over 10 µM at Cytochrome P450 2C19; 80 nM on Cytochrome P450 1A1. Moreover, the inhibition at 10 µM was found to be 4% at CYP2C9, 20% at CYP1B1, 3% on CYP3A4 and 5% on CYP2C19. For the same compound, the inhibition at 1 h, 10 µM at CYP1A1 was 91%. Moreover, the Ki at Cytochrome P450 1A2 and at Cytochrome P450 1A1 was 60 nM throughout.

On to `COc1c2ccoc2c(OC)c2oc(=O)ccc12` [ISOPIMPINELLIN], for which the IC50 is over 10 µM at Cytochrome P450 2C9; over 10 µM on Cytochrome P450 2D6; 40 nM on Cytochrome P450 1A2; 6.38 µM on Cytochrome P450 1B1; over 10 µM on Cytochrome P450 2C19; 20 nM on Cytochrome P450 1A1. The inhibition at 10 µM at CYP2C9 was 0%; at CYP1B1, 55%; on CYP3A4, 0%; at CYP2C19, 0%. Further, the inhibition at 1 h, 10 µM on CYP1A1 worked out at 91%. In addition, the Ki was 28 nM at Cytochrome P450 1A2 and 12 nM on Cytochrome P450 1A1.
